# Assay results reported in ChEMBL document CHEMBL6092177, “Applying molecular hybridization to design a new class of pyrazolo[3,4-d]pyrimidines as Src inhibitors active in hepatocellular carcinoma” (Eur J Med Chem, 2024).
# The source made the active and inactive calls. The calls are words filed in the database; no cut-off is given here.
# Legend:
# HepG2 [1] = assay: Antiproliferative activity against human HepG2 cells assessed as cell growth inhibition measured at 24 hrs by MTT assay; conditions: HepG2, 24 h
# HepG2 [2] = assay: Antiproliferative activity against human HepG2 cells assessed as cell growth inhibition measured at 48 hrs by MTT assay; conditions: HepG2, 48 h
# HepG2 [3] = assay: Antiproliferative activity against human HepG2 cells assessed as cell growth inhibition measured at 72 hrs by MTT assay; conditions: HepG2, 72 h
# Huh-7 [4] = assay: Antiproliferative activity against human Huh-7 cells assessed as cell growth inhibition measured at 48 hrs by MTT assay; conditions: Huh-7, 48 h
# Huh-7 [5] = assay: Antiproliferative activity against human Huh-7 cells assessed as cell growth inhibition measured at 72 hrs by MTT assay; conditions: Huh-7, 72 h
# [6] = Thermodynamic solubility of compound by LC-MS/MS analysis; type: physicochemical; conditions: read-out: Therm_solubility
# Procedure, shortened: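 Thermodynamic solubility: solubilized compound quantified in triplicate by LC-MS/MS on a C18 column with water/ACN gradient, both with 0.1% formic acid. Calibration from DMSO standards 0.1–100 µM; LoQ below 0.01 µM.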
# [7] = Apparent permeability of compound in PBS buffer at pH 7.4 incubated for 4 hrs by LC-UV-MS analysis; type: ADME; conditions: not told
# Procedure, shortened: (§1)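 PAMPA: DMSO stock diluted 1:1 with 10 mM PBS pH 7.4 as donor, through filter coated with 1% phosphatidylcholine in dodecane. Acceptor DMSO/PBS 1:1; incubated at rt for 4 h with gentle shaking. Both compartments quantified by LC-UV-MS to give Papp and % membrane retention; three independent experiments in triplicate.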
# [8] = Permeability of the compound in PBS buffer at pH 7.4 assessed as membrane retention rate by PAMPA method; type: ADME; procedure, shortened: as §1
# [9] = Metabolic stability in human liver microsome measured after 1 hr in presence of NADPH by UV/LC-MS analysis; type: ADME; conditions: liver microsomes, read-out: Stability
# Procedure, shortened: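 Compound incubated with HLM (0.2 mg/mL) and NADPH (in 48 mM MgCl2) in 10 mM PBS pH 7.4 at 37 °C for 60 min with shaking. Stopped with cold ACN, centrifuged, dried under N2 and quantified by UV/LC-MS for % unmetabolized.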
# [10] = Stability in human plasma measured after 24 hrs by UV-LC/MS analysis; type: ADME, cell-free; conditions: read-out: Stability
# Huh-7 [11] = assay: Antiproliferative activity against human Huh-7 cells assessed as cell growth inhibition measured at 24 hrs by MTT assay; conditions: Huh-7, 24 h
# [12] = Cytotoxicity against human HaCaT cells assessed as reduction in cell proliferation incubated for 24 hrs by MTT assay; type: toxicity, cell-based
# [13] = Cytotoxicity against human HaCaT cells assessed as reduction in cell proliferation incubated for 48 hrs by MTT assay; type: toxicity, cell-based
# [14] = Cytotoxicity against human HaCaT cells assessed as reduction in cell proliferation incubated for 72 hrs by MTT assay; type: toxicity, cell-based
# [15] = Cytotoxicity against human HEK293 cells assessed as reduction in cell proliferation incubated for 24 hrs by MTT assay; type: toxicity, cell-based
# [16] = Cytotoxicity against human HEK293 cells assessed as reduction in cell proliferation incubated for 48 hrs by MTT assay; type: toxicity, cell-based
# [17] = Cytotoxicity against human HEK293 cells assessed as reduction in cell proliferation incubated for 72 hrs by MTT assay; type: toxicity, cell-based
# HepG2 [18] = assay: Inhibition of cell colony formation in human HepG2 cells assessed as reduction in clonogenic survival at 0.5 uM incubated for 10 days by crystal violet staining based assay; type: functional; conditions: HepG2, 240 h, time 10 day
# Procedure, shortened: (§2)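 HepG2 at 1000 cells/dish in DMEM with 10% FBS, exposed to 0.25, 0.5, 1 or 2 µM for 10 days. Colonies (>50 cells) fixed with methanol, stained with 0.5% crystal violet and counted. Three independent experiments in triplicate; unpaired t-test vs untreated.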
# HepG2 [19] = assay: Inhibition of cell colony formation in human HepG2 cells assessed as reduction in clonogenic survival at 1 to 2 uM incubated for 10 days by crystal violet staining based assay; type: functional; conditions: dose 1-2 µM, time 10 day; procedure, shortened: as §2
# HepG2 [20] = assay: Antiproliferative activity against human HepG2 cells assessed as inhibition of cell growth at 10 to 100 uM preincubated for 24 hrs followed by 48 hrs drug-free treatment by MTT assay; type: functional, cell-based; conditions: dose 10-100 µM
# Procedure, shortened: (§3)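 HepG2 exposed to 0.1–100 µM for 24 h (or 48 h), then washed with PBS and kept 48 h (or 24 h) in drug-free DMEM with 10% FBS. Viability by MTT. Means ± SD of three independent experiments in triplicate; ANOVA with Tukey test.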
# HepG2 [21] = assay: Antiproliferative activity against human HepG2 cells assessed as inhibition of cell growth at 0.1 to 1 uM incubated for 24 hrs by MTT assay; type: functional, cell-based; conditions: dose 0.1-1 µM; procedure, shortened: as §3
# HepG2 [22] = assay: Antiproliferative activity against human HepG2 cells assessed as cell viability at 0.1 to 1 uM preincubated for 24 hrs followed by 48 hrs drug-free treatment by MTT assay; type: functional; conditions: dose 0.1-1 µM; procedure, shortened: as §3
# HepG2 [23] = assay: Induction of cell cycle arrest in human HepG2 cells assessed as accumulation of hypodiploid cells at sub G0/G1 phase incubated for 72 hrs by FACScan flow cytometer analysis relative to control; type: functional
# Procedure, shortened: (§4)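 HepG2 treated about 2 µM for 72 h. DNA content measured by FACScan flow cytometry, red fluorescence through a 563–607 nm bandpass (FL2), 10^4 cells/sample. Phase percentages are means ± SD of three independent experiments in triplicate vs control.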
# HepG2 [24] = assay: Induction of cell cycle arrest in human HepG2 cells assessed as decrease in accumulation of G0/G1 phase incubated for 72 hrs by FACScan flow cytometer analysis relative to control; type: functional; design: scale not given: the % may be the effect or the level left; procedure, shortened: as §4
# HepG2 [25] = assay: Induction of cell cycle arrest in human HepG2 cells assessed as accumulation of cells at S phase incubated for 72 hrs by FACScan flow cytometer analysis relative to control; type: functional; procedure, shortened: as §4
# HepG2 [26] = assay: Induction of cell cycle arrest in human HepG2 cells assessed as accumulation of cells at G2/M phase incubated for 72 hrs by FACScan flow cytometer analysis relative to control; type: functional; procedure, shortened: as §4
# HepG2 [27] = assay: Inhibition of cell migration in human HepG2 cells assessed as wound closure at 0.25 uM measured at 72 hrs by T-sratch assay; conditions: HepG2, 72 h
# [28] = Stability in human plasma assessed as half life measured up to 24 hrs by UV-LC/MS analysis; type: ADME, cell-free
# [29] = Inhibition of Abl (unknown origin)
IC50 (HepG2 [1]) [µM],IC50 (HepG2 [2]) [µM],IC50 (HepG2 [3]) [µM],IC50 (Huh-7 [4]) [µM],IC50 (Huh-7 [5]) [µM],solubility thermodynamic [6] [µg/mL],Papp at 4 h [7] [×10⁻⁶ cm/s],membrane retention [8] [%],remaining at 1 h [9] [%],remaining at 24 h [10] [%],IC50 (Huh-7 [11]) [µM],Compound,further results
87.1,5.06,3.19,22,11.1,< 0.01,0.14,6.1,> 100,> 100,–,O=C(Nc1cccc(O)c1)c1cnc(Nc2ncnc3c2cnn3CC(Cl)c2ccccc2)s1 (stereo not given),–
12,7.31,1.55,13.7,7.21,< 0.01,< 0.1,0.51,> 100,99.5,26.5,Cn1ncc2c(Nc3ncc(C(=O)Nc4cc(O)ccc4Br)s3)nc(SCCN3CCOCC3)nc21,–
–,7.46,3.7,21.2,15.3,< 0.01,12,8.36,99,88.5,–,O=C(Nc1ccccc1)c1cnc(Nc2ncnc3c2cnn3CC(Cl)c2ccccc2)s1 (stereo not given),–
59.6,13.9,2.47,28.8,10.3,< 0.01,< 0.1,19,> 100,> 100,54.7,Cc1ccc(O)cc1NC(=O)c1cnc(Nc2nc(SCCN3CCOCC3)nc3c2cnn3C)s1,CC50 at 24 h [12]: 92.8 µM; CC50 at 48 h [13]: 22.8 µM; CC50 at 72 h [14]: 3.27 µM; CC50 at 24 h [15]: 18.5 µM; CC50 at 48 h [16]: 6.9 µM; CC50 at 72 h [17]: 5.23 µM; inhibition at 0.5 µM (HepG2 [18]): 40%; Activity (HepG2 [19]): 24%; Activity (HepG2 [20]): inactive; Activity (HepG2 [21]): Active; Activity (HepG2 [22]): 15%; Activity (HepG2 [23]): 44.1%; Activity (HepG2 [24]): 10.4%; Activity (HepG2 [25]): 25.2%; Activity (HepG2 [26]): 38.5%; wound closure % at 0.25 µM (HepG2 [27]): ~70%
–,–,7.9,33.5,14,< 0.01,1.61,16.49,99.8,98.3,67.6,Cn1ncc2c(Nc3ncc(C(=O)Nc4ccccc4)s3)nc(SCCN3CCOCC3)nc21,half-life [28]: > 24 h
–,–,6.52,48.8,26.1,0.01,< 0.1,7.28,> 100,94.5,–,Cn1ncc2c(Nc3ncc(C(=O)Nc4cccc(O)c4)s3)nc(NCCO)nc21,–
> 50,> 50,> 50,–,–,0.03,0.1,3.1,99.4,–,–,Cn1ncc2c(Nc3ncc(C(=O)Nc4cccc(O)c4)s3)nc(SCCN3CCOCC3)nc21,–
23.5,9.54,7.75,16.3,12.7,–,–,–,–,–,37.5,Cc1nc(Nc2ncc(C(=O)Nc3c(C)cccc3Cl)s2)cc(N2CCN(CCO)CC2)n1 [DASATINIB ANHYDROUS],IC50 [29]: 0.0006 µM; CC50 at 24 h [12]: 20.4 µM; CC50 at 48 h [13]: 1.35 µM; CC50 at 72 h [14]: 0.22 µM; CC50 at 24 h [15]: 5.4 µM; CC50 at 48 h [16]: 0.89 µM; CC50 at 72 h [17]: 0.78 µM
